Assay results as given in ChEMBL document CHEMBL1140112, “Desferrithiocin analogues and nephrotoxicity” (J Med Chem, 2008).

Experiments:
Sapajus apella [1] = experiment: Iron-clearing efficiency in iron-overloaded Cebus apella assessed as bile iron excretion at 150 umol/kg, po relative to control; assay type: functional
Sapajus apella [2] = experiment: Iron-clearing efficiency in iron-overloaded Cebus apella at 150 umol/kg, po relative to control; assay type: functional
Procedure, shortened: (§1)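 Iron-overloaded Cebus apella were dosed once by oral gavage with the monosodium salt (free acid plus 1 equiv NaOH in distilled water; one ligand in 40% Cremophor RH-40/water). Feces and urine were collected at 24 h intervals from 4 d pre-drug to 5 d post-drug, and iron was read by flame AAS. ICE = 2-day post-drug iron minus mean 4-day baseline, divided by theoretical output (2:1 complex), as %. Mean ± SEM.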

Rattus norvegicus [3] = experiment: Iron-clearing efficiency in non-iron-overloaded Sprague-Dawley rat assessed as bile iron excretion at 300 umol/kg, po relative to control; assay type: functional
Procedure, shortened: (§2)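 Non-iron-overloaded, bile duct-cannulated male Sprague-Dawley rats (400-450 g) got a single 300 µmol/kg dose by oral gavage, as the monosodium salt in distilled water. Bile was collected at 3 h intervals for 24 h and urine at 24 h, with iron by atomic absorption. ICE = treated minus control iron excretion, divided by theoretical output (2:1 complex), as %. n = 3-8; mean ± SEM.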

Sapajus apella [4] = experiment: Iron-clearing efficiency in iron-overloaded Cebus apella assessed as urine iron excretion at 150 umol/kg, po relative to control; assay type: functional; procedure, shortened: as §1
Rattus norvegicus [5] = experiment: Iron-clearing efficiency in non-iron-overloaded Sprague-Dawley rat assessed as urine iron excretion at 300 umol/kg, po relative to control; assay type: functional; procedure, shortened: as §2
Rattus norvegicus [6] = experiment: Iron-clearing efficiency in non-iron-overloaded Sprague-Dawley rat at 300 umol/kg, po after 24 hrs relative to control; assay type: functional; procedure, shortened: as §2
Rattus norvegicus [7] = experiment: Nephrotoxicity in non-iron-overloaded Sprague-Dawley rat at 300 umol/kg, po; assay type: toxicity, organism-based; settings: in vivo
Procedure, shortened: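 Male Sprague-Dawley rats (400-450 g), not iron-overloaded, bile duct-cannulated, each given a single 300 µmol/kg oral gavage dose.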

[8] = Apparent partition coefficient, log P at pH 7.4 by shake flask method; assay type: physicochemical; settings: octanol/water; for logD: read-out: LogD7.4
Procedure, shortened: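 Apparent partition between octanol and water, expressed as log of the fraction in the octanol layer (log P_app); direct shake-flask method in Tris buffer, pH 7.4.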

SMILES | Activity (Sapajus apella [1]) | Activity (Sapajus apella [2]) | Activity (Rattus norvegicus [3]) | Activity (Sapajus apella [4]) | Activity (Rattus norvegicus [5]) | Activity (Rattus norvegicus [6]) | Activity (Rattus norvegicus [7]) | LogD7.4 [8] | logD [8]
C[C@]1(C(=O)[O-])CSC(c2ccc(O)cc2O)=N1.[Na+] [DEFERITRIN SODIUM] | 88% | 16.8% | 100% | 12% | 0% | 1.1% | – | – | –
CCCCOc1ccc(O)c(C2=N[C@@](C)(C(=O)[O-])CS2)c1.[Na+] | – | – | 99% | – | 1% | 21% | Toxic | 0.94 | –
CCOc1ccc(C2=N[C@@](C)(C(=O)[O-])CS2)c(O)c1.[Na+] | – | – | 100% | – | 0% | 18% | – | -0.04 | –
CCCCCCCCOc1ccc(C2=N[C@@](C)(C(=O)[O-])CS2)c(O)c1.[Na+] | – | – | 94% | – | 6% | 6.4% | – | 1.53 | –
C[C@]1(C(=O)[O-])CSC(c2cc(O)ccc2O)=N1.[Na+] | 88% | 12.6% | 99% | 12% | 1% | 1% | – | – | -1.14
CCCCOc1ccc(C2=N[C@@](C)(C(=O)[O-])CS2)c(O)c1.[Na+] | – | – | 98% | – | 2% | 13.1% | Toxic | 1.02 | –
COc1ccc(C2=N[C@@](C)(C(=O)[O-])CS2)c(O)c1.[Na+] | 91% | 24.4% | 98% | 9% | 2% | 6.6% | – | – | –
CCCCCCCCOc1cc(O)c(C2=N[C@@](C)(C(=O)[O-])CS2)cc1OCCCCCCCC.[Na+] | – | – | – | – | – | <0.5% | – | 2.05 | –
COCCOCCOCCOc1ccc(C2=N[C@@](C)(C(=O)[O-])CS2)c(O)c1.[Na+] | 96% | 25.4% | 90% | 4% | 10% | 5.5% | – | – | –
CCCCCCCCOc1ccc(O)c(C2=N[C@@](C)(C(=O)[O-])CS2)c1.[Na+] | – | – | 97% | – | 3% | 4% | – | 1.56 | –
COc1ccc(O)c(C2=N[C@@](C)(C(=O)[O-])CS2)c1.[Na+] | 94% | 18.9% | 95% | 6% | 5% | 6.3% | – | – | -0.61
